Measurements taken from ChEMBL document CHEMBL1143102, “Synthesis, radiofluorination, and in vitro evaluation of pyrazolo[1,5-a]pyridine-based dopamine D4 receptor ligands: discovery of an inverse agonist radioligand for PET” (J Med Chem, 2008).

Tests used:
[1] = Stability in human serum at 37 degC after 90 mins; format: ADME, cell-free; conditions: read-out: Stability
Summary of the method: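 PBS-formulated 18F-labeled compound (20 µL, 250 MBq/mL) is added to 200 µL human serum and incubated at 37 °C for up to 90 min. The percentage of intact radioligand is reported.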

[2] = Lipophilicity, log D at pH 7.4; format: physicochemical; conditions: buffer
Summary of the method: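 Shake-flask partition of about 25 kBq 18F-labeled compound between 1-octanol and PBS pH 7.4, mixed 3 min at room temperature and centrifuged. Triplicate 100 µL samples of each phase are gamma-counted. log D7.4 = log(cpm octanol/cpm buffer), from 2–3 independent experiments in triplicate, mean ± SD.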

[3] = Displacement of [3H]spiperone from cloned human dopamine D4.4 receptor expressed in CHO cells; format: cell-based
[4] = target: 5-hydroxytryptamine receptor 2A (Sus scrofa, UniProt P50129); test: Displacement of [3H]ketanserin from 5HT2 receptor in pig cortical membranes; format: cell membranes
Sequence of 5-hydroxytryptamine receptor 2A (P50129 whole entry): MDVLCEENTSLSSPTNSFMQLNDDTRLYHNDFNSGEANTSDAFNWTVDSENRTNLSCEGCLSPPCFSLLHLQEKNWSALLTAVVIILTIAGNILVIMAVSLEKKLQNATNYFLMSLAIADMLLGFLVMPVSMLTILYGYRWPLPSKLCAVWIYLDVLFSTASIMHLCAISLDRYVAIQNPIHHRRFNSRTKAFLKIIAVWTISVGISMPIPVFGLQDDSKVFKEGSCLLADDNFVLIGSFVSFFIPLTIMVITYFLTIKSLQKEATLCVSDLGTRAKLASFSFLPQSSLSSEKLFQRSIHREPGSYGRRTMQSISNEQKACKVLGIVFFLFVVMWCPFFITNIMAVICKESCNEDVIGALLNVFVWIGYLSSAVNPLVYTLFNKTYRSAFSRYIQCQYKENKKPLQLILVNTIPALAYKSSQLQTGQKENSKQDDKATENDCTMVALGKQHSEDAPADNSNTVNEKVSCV
Summary of the method: (§1)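 Competition binding on porcine cortical membranes. Radioligands, each at 0.5 nM final: [3H]8-OH-DPAT for 5-HT1A, [3H]ketanserin for 5-HT2, [3H]prazosin for α1.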

D(2) dopamine receptor [5] = target: T1, D(2) dopamine receptor (Homo sapiens, UniProt P14416); test: Displacement of [3H]spiperone from cloned human dopamine D2S receptor expressed in CHO cells; format: cell-based
T1 sequence (P14416 whole entry): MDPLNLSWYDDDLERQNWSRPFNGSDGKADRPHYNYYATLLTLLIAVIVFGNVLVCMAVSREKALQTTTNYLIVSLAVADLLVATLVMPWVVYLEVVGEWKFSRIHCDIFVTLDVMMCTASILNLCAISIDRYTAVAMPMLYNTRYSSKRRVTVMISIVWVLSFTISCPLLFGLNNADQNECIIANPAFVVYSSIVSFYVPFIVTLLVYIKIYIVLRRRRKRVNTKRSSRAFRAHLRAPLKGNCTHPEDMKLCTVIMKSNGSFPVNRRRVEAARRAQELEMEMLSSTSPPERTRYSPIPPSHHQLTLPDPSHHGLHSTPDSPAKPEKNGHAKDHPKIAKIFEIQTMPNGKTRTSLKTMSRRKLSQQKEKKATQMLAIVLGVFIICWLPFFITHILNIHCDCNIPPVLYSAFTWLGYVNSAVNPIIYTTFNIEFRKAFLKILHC

[6] = Displacement of [3H]prazosin from adrenergic alpha1 receptor in pig cortical membranes; format: cell membranes, Sus scrofa; summary of the method: as §1
[7] = Displacement of [3H]8-OH-DPAT from 5HT1A receptor in pig cortical membranes; format: cell membranes, Sus scrofa; summary of the method: as §1
D(1A) dopamine receptor = D(1A) dopamine receptor (Sus scrofa, UniProt P50130); test: Displacement of [3H][…] from dopamine D1 receptor in pig striatal membrane; format: cell membranes, Striatum
Sequence of D(1A) dopamine receptor (P50130 whole entry): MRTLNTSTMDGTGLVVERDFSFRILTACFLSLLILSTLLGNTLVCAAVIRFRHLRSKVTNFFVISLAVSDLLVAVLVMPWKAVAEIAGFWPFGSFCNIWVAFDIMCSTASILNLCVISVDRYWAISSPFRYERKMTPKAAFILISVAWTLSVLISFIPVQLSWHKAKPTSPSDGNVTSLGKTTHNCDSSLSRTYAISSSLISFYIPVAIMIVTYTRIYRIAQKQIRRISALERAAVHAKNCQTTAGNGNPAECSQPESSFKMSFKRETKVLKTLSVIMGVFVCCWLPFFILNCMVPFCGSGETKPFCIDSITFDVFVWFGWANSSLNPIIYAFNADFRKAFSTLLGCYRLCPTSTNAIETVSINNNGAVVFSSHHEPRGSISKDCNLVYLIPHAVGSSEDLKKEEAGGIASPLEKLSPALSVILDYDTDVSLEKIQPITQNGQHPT

D(3) dopamine receptor = D(3) dopamine receptor (Homo sapiens, UniProt P35462); test: Displacement of [3H]spiperone from cloned human dopamine D3 receptor expressed in CHO cells; format: cell-based
Sequence of D(3) dopamine receptor (P35462 whole entry): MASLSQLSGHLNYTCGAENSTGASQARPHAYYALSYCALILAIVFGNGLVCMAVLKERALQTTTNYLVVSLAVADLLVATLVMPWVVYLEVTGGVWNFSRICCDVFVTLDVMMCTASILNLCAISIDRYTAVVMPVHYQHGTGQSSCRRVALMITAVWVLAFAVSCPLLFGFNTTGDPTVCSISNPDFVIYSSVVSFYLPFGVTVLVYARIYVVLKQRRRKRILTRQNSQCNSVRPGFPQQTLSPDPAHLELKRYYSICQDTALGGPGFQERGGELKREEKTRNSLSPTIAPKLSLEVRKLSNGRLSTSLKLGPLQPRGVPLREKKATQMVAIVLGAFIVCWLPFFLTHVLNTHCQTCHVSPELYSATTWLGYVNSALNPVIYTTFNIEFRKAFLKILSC

D(2) dopamine receptor [8] = target: T1, D(2) dopamine receptor; test: Displacement of [3H]spiperone from cloned human dopamine D2L receptor expressed in CHO cells; format: cell-based
[9] = target: T2, D(4) dopamine receptor (Rattus norvegicus) (UniProt P30729); test: Displacement of 2-[4-(2-(2-[18F]fluoroethoxy)phenyl)piperazin-1-ylmethyl]pyrazolo[1,5-alpha]pyridine from dopamine D4 receptor in Sprague-Dawley rat brain
T2 sequence (whole entry): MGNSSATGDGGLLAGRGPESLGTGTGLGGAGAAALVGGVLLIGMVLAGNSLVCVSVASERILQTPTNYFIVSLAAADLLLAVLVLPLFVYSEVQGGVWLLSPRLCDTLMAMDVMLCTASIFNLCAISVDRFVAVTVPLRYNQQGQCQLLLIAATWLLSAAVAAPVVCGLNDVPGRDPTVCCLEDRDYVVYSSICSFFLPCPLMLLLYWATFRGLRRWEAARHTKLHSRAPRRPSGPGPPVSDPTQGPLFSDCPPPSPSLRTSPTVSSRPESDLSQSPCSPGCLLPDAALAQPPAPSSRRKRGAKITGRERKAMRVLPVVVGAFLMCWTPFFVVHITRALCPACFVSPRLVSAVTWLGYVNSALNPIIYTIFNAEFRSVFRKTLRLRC
Summary of the method: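 In vitro autoradiography on 20 µm coronal brain cryosections from female Sprague–Dawley rats. Sections are preincubated 2 × 5 min, then incubated 60 min at room temperature with 110 kBq/mL [18F] radioligand, ± competitor (1 µM). Buffer: Tris-HCl, NaCl, EDTA, MgCl2 pH 7.4, with 0.5 µM DTG and 0.1 µM pindolol. Sections are washed cold, imaged by real-time autoradiography, and ROI intensities (cpm/mm2) are defined by HE counterstaining.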

Homo sapiens [10] = species: Homo sapiens; test: Selectivity for human dopamine D4.4 receptor over human dopamine D2L receptor
Homo sapiens [11] = species: Homo sapiens; test: Selectivity for human dopamine D4.4 receptor over human dopamine D3 receptor
[12] = Agonist activity at rat dopamine D4.2 receptor expressed in CHO10001A cells assessed as incorporation of [3H]thymidine relative to quinpirole; format: functional
Homo sapiens [13] = species: Homo sapiens; test: Selectivity for human dopamine D4.4 receptor over human dopamine D2S receptor
[14] = Agonist activity at rat dopamine D4.2 receptor expressed in CHO10001A cells assessed as incorporation of [3H]thymidine; format: functional, cell-based

remaining at 1.5 h [1] | logD [2] | Ki [4] | Ki (D(2) dopamine receptor [5]) | Ki [6] | Ki [7] | Ki (D(1A) dopamine receptor) | Ki (D(3) dopamine receptor) | Ki (D(2) dopamine receptor [8]) | Activity [9] | Ratio Ki (Homo sapiens [10]) | Ratio Ki (Homo sapiens [11]) | Ratio Ki (Homo sapiens [13]) | EC50 [14] | SMILES | Ki [3] | Efficacy [12]
> 98% | 1.98 |  |  |  |  |  |  |  |  |  |  |  |  | [18F]c1cccc(N2CCN(Cc3cnn4ccccc34)CC2)n1 |  | 
 |  | 24700 nM | 87000 nM | 82 nM | 12000 nM | 9900 nM | 3400 nM | 6100 nM |  |  |  |  |  | Oc1ccc(N2CCN(Cc3cnn4ccccc34)CC2)cc1 | 20 nM | 
 |  | 1500 nM | 4700 nM | 26 nM | 680 nM | 2800 nM | 2200 nM | 4500 nM |  |  |  |  |  | Oc1ccccc1N1CCN(Cc2cnn3ccccc23)CC1 | 44 nM | 
 |  |  |  |  |  |  |  |  | 65% |  |  |  |  | CCc1cc(Cl)c(OC)c(C(=O)NC[C@@H]2CCCN2CC)c1O |  | 
 |  | 13000 nM | 79 nM | 40 nM | 5700 nM | 4800 nM | 940 nM | 46 nM |  | 35 | 723 | 61 | 0.8 nM | FCCOc1ccccc1N1CCN(Cc2cc3ccccn3n2)CC1 | 1.3 nM | 49%
 |  | 14000 nM | 79000 nM | 4500 nM | 13000 nM | 33000 nM | 8700 nM | 66000 nM |  | 2360 | 311 | 2820 | 18 nM | FCCOc1ccc(N2CCN(Cc3cnn4ccccc34)CC2)cc1 | 28 nM | -41%
 |  | 4400 nM | 550 nM | 240 nM | 360 nM | 18000 nM | 930 nM | 880 nM |  |  |  |  |  | Brc1cccc(N2CCN(Cc3cc4ccccn4n3)CC2)n1 | 7.9 nM | 
 |  | 2900 nM | 180 nM | 5.4 nM | 120 nM | 2500 nM | 320 nM | 150 nM |  |  |  |  | 1 nM | FCCOc1ccccc1N1CCN(Cc2cnn3ccccc23)CC1 | 1.6 nM | 71%
 |  |  |  | 270 nM | 1700 nM |  |  |  | 78% | 1550 | 2410 | 2860 |  | Clc1ccc(N2CCN(Cc3cc4ccccn4n3)CC2)cc1 | 2.2 nM | <3%
 |  | 1200 nM | 150 nM | 21 nM | 120 nM | 3900 nM | 410 nM | 210 nM |  |  |  |  |  | Brc1cccc(N2CCN(Cc3cnn4ccccc34)CC2)n1 | 2.6 nM | 
> 99% | 1.99 |  |  |  |  |  |  |  |  |  |  |  |  | [18F]CCOc1ccc(N2CCN(Cc3cc4ccccn4n3)CC2)cc1 |  | 
 |  |  |  | 240 nM | 1400 nM |  |  |  |  |  |  |  |  | Clc1ccc(N2CCN(Cc3cnn4ccccc34)CC2)cc1 [FAUC 113] | 5.8 nM | 26%
> 99% | 1.78 |  |  |  |  |  |  |  |  |  |  |  |  | [18F]c1cccc(N2CCN(Cc3cc4ccccn4n3)CC2)n1 |  | 
 |  | 9700 nM | 1700 nM | 910 nM | 1200 nM | 30000 nM | 3400 nM | 3400 nM |  | 142 | 142 | 71 |  | Fc1cccc(N2CCN(Cc3cc4ccccn4n3)CC2)n1 | 24 nM | 
 | 2.15 |  |  |  |  |  |  |  |  |  |  |  |  | [18F]CCOc1ccccc1N1CCN(Cc2cnn3ccccc23)CC1 |  | 
> 96% | 2.12 |  |  |  |  |  |  |  |  |  |  |  |  | [18F]CCOc1ccc(N2CCN(Cc3cnn4ccccc34)CC2)cc1 |  | 
 |  | 5400 nM | 220 nM | 87 nM | 290 nM | 7300 nM | 590 nM | 330 nM |  | 38 | 67 | 25 |  | Fc1cccc(N2CCN(Cc3cnn4ccccc34)CC2)n1 | 8.8 nM | 
 |  | 5500 nM | 50000 nM | 4100 nM | 1400 nM | 29000 nM | 15000 nM | 30000 nM |  | 2310 | 1150 | 3850 | 9.1 nM | FCCOc1ccc(N2CCN(Cc3cc4ccccn4n3)CC2)cc1 | 13 nM | -37%

SMILES | remaining at 1.5 h [1] | logD [2] | Ki [4] | Ki (D(2) dopamine receptor [5]) | Ki [6] | Ki [7] | Ki (D(1A) dopamine receptor) | Ki (D(3) dopamine receptor) | Ki (D(2) dopamine receptor [8]) | Activity [9] | Ratio Ki (Homo sapiens [10]) | Ratio Ki (Homo sapiens [11]) | Ratio Ki (Homo sapiens [13]) | EC50 [14] | Ki [3] | Efficacy [12]
CCCN1CCC[C@@H]2Cc3n[nH]cc3C[C@H]21 [QUINPIROLE] |  |  |  |  |  |  |  |  |  |  |  |  |  | 7.1 nM |  | 
